Columns and labels:
[1] = molecular target: Serine/threonine-protein kinase 26 (Homo sapiens) (UniProt Q9P289); test: Competitive binding affinity to MST4 (unknown origin) at 10 uM in presence of ATP relative to control
[2] = molecular target: Serine/threonine-protein kinase 24 (Homo sapiens) (UniProt Q9Y6E0); test: Competitive binding affinity to MST3 (unknown origin) at 10 uM in presence of ATP relative to control
[3] = molecular target: Serine/threonine-protein kinase MRCK beta (Homo sapiens) (UniProt Q9Y5S2); test: Competitive binding affinity to MRCKB (unknown origin) at 10 uM in presence of ATP relative to control
[4] = molecular target: Serine/threonine-protein kinase MARK1 (Homo sapiens) (UniProt Q9P0L2); test: Competitive binding affinity to MARK1 (unknown origin) at 10 uM in presence of ATP relative to control
Method in brief: (§1)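 In vitro ATP-site competition binding assay, part of profiling against a diverse panel of 128 kinases. Each compound was tested at a single concentration of 10 µM. Kinome selectivity was summarized as S15 selectivity scores.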

[5] = molecular target: T1, Ephrin type-B receptor 3 (Homo sapiens) (UniProt P54753); test: Competitive binding affinity to EPHB3 (unknown origin) at 10 uM in presence of ATP relative to control; method in brief: as §1
T1 sequence (whole entry): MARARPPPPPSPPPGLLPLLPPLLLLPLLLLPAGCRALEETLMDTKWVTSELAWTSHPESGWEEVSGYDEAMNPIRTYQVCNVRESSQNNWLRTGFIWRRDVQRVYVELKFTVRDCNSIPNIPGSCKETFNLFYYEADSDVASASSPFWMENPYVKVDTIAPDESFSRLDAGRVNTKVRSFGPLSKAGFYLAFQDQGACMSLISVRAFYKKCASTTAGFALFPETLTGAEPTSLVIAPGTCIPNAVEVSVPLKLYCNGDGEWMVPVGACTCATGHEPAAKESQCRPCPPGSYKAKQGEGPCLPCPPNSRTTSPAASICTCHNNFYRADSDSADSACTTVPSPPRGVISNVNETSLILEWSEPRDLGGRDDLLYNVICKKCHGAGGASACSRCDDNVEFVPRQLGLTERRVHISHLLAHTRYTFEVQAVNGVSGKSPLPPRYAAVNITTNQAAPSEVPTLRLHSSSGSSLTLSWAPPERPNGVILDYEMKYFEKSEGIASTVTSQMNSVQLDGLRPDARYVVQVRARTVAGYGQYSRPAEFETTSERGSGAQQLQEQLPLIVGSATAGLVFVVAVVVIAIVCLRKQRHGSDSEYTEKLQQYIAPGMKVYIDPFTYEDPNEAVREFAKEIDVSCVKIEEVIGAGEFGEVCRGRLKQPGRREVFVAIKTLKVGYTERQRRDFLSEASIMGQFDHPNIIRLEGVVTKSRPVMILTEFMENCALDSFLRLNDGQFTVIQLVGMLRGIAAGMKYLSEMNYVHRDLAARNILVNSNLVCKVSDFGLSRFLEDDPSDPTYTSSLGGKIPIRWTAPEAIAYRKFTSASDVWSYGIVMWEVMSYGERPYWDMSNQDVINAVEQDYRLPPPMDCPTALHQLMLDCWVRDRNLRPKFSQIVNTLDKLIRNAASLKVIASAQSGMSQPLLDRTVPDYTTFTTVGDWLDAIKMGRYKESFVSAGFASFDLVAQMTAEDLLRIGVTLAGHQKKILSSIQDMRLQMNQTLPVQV

[6] = molecular target: Atypical kinase COQ8A, mitochondrial (Homo sapiens, UniProt Q8NI60); test: Competitive binding affinity to ADCK3 (unknown origin) at 10 uM in presence of ATP relative to control
Method in brief: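 In vitro ATP-site competition binding assay across a diverse panel of 128 kinases, with each compound tested at a single concentration. Kinase binding is expressed relative to control.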

[7] = tested on: Tyrosine-protein kinase ABL1 (Homo sapiens), P00519 [E255K]; test: Competitive binding affinity to ABL1 E255K mutant (unknown origin) at 10 uM in presence of ATP relative to control
[8] = molecular target: SRSF protein kinase 1 (Homo sapiens) (UniProt Q96SB4); test: Competitive binding affinity to SRPK1 (unknown origin) at 10 uM in presence of ATP relative to control
[9] = molecular target: T2, cGMP-dependent protein kinase 2 (Homo sapiens) (UniProt Q13237); test: Competitive binding affinity to PRKG2 (unknown origin) at 10 uM in presence of ATP relative to control
T2 sequence (whole entry): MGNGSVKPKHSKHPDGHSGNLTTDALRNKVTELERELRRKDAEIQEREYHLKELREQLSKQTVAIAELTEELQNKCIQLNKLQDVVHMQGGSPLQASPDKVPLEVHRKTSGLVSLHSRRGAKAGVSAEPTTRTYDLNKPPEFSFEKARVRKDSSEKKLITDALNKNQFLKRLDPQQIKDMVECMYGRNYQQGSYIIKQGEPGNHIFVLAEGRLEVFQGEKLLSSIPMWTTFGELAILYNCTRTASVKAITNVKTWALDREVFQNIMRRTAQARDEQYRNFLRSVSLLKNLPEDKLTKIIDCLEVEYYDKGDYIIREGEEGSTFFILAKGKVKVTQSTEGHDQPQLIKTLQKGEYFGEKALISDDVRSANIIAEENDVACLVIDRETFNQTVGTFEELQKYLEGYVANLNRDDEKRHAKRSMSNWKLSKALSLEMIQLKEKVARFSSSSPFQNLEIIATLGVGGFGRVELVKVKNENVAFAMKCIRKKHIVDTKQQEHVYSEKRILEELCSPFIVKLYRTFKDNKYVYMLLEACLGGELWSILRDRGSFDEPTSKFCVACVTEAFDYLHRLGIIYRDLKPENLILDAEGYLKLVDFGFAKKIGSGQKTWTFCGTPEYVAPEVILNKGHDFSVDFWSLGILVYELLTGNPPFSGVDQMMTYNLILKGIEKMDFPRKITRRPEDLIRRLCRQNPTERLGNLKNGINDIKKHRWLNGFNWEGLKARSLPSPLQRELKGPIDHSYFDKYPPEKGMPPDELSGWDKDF

[10] = molecular target: Serine/threonine-protein kinase pim-1 (Homo sapiens) (UniProt P11309); test: Competitive binding affinity to PIM1 (unknown origin) at 10 uM in presence of ATP relative to control
[11] = molecular target: Serine/threonine-protein kinase PAK 2 (Homo sapiens) (UniProt Q13177); test: Competitive binding affinity to PAK2 (unknown origin) at 10 uM in presence of ATP relative to control
Method in brief: (§2)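 In vitro ATP-site competition binding assay across a diverse panel of 128 kinases, with compound tested at a single concentration. Kinase selectivity scores (S15) were calculated from the panel profiles.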

[12] = molecular target: Serine/threonine-protein kinase 38-like (Homo sapiens) (UniProt Q9Y2H1); test: Competitive binding affinity to NDR2 (unknown origin) at 10 uM in presence of ATP relative to control; method in brief: as §2

Row | inhibition [1] [%] | inhibition [2] [%] | inhibition [3] [%] | inhibition [4] [%] | inhibition [5] [%] | inhibition [6] [%] | inhibition [7] [%] | inhibition [8] [%] | inhibition [9] [%] | inhibition [10] [%] | inhibition [11] [%] | inhibition [12] [%] | SMILES
1 | 76 | 78 | < 50 | < 50 | < 50 | 89 | < 50 | < 50 | < 50 | 96 | < 50 | < 50 | O[C@H]1CC[C@H](Nc2nccc(-n3ncc4ccccc43)n2)CC1
2 | 80 | 83 | < 50 | < 50 | < 50 | 80 | < 50 | < 50 | < 50 | 76 | < 50 | < 50 | O[C@H]1CC[C@H](Nc2nccc(-n3ccc4ccccc43)n2)CC1
3 | 94 |  |  | 66 | < 50 | 79 | < 50 | 100 | < 50 | 99 | 82 | 72 | O[C@H]1CC[C@H](Nc2nccc(-c3n[nH]c4ccccc34)n2)CC1
4 | 79 | 78 | < 50 | < 50 | < 50 | 92 | < 50 | < 50 | < 50 | 87 | < 50 | < 50 | O[C@H]1CC[C@H](Nc2nccc(-n3nnc4ccccc43)n2)CC1
5 |  |  |  |  |  | > 85 |  |  |  |  |  |  | CS(=O)(=O)CCCOc1cccc2c1ccn2-c1ccnc(N[C@H]2CC[C@H](C(=O)N3CCC(O)CC3)CC2)n1

From ChEMBL document CHEMBL2424622, “Development of amino-pyrimidine inhibitors of c-Jun N-terminal kinase (JNK): kinase profiling guided optimization of a 1,2,3-benzotriazole lead” (Bioorg Med Chem Lett, 2013)
